The subject of data set [1] is HepG2. The experiment in a line: Cytotoxicity against human HepG2 cells assessed as reduction in cell viability after 48 hrs by sulforhodamine B colorimetric assay. The following applies: HepG2, 48 h. In kind it is functional, cell-based. A digest of the protocol:
(§1)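 Cell lines were kept at 37°C under 5% CO₂. HepG2, Hepa1-6, HeLa and MCF-7 were grown in DMEM with 10% FBS. Caco-2 was grown in DMEM with 20% FBS. HT-29 was grown in McCoy's medium with 10% FBS. The viability assay used 10-μM doxorubicin as positive control. Values marked * came from a single dose curve.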

Data set [2] is described as follows: Cytotoxicity against mouse Hepa1-6 cells assessed as reduction in cell viability after 48 hrs by sulforhodamine B colorimetric assay. In kind it is functional, cell-based. Particulars: Hepa1-6, 48 h. A digest of the protocol:
as §1
For orientation: In SRB staining, fixed cells bind dye roughly in proportion to their protein.

A further data set relates to HT-29. In words: Cytotoxicity against human HT-29 cells assessed as reduction in cell viability after 48 hrs by sulforhodamine B colorimetric assay. In kind it is functional, cell-based. The following applies: HT-29, 48 h. The method, boiled down: as §1
Data set [3] concerns HeLa. The experiment in a line: Cytotoxicity against human HeLa cells assessed as reduction in cell viability after 48 hrs by sulforhodamine B colorimetric assay. In kind it is functional, cell-based. A digest of the protocol:
as §1

Another data set concerns MCF7. The experiment in a line: Cytotoxicity against human MCF7 cells assessed as reduction in cell viability after 48 hrs by sulforhodamine B colorimetric assay. The following applies: MCF7, 48 h. Format: functional, cell-based. A digest of the protocol: as §1
The nature of data set [4]: Cytotoxicity against human Caco2 cells assessed as reduction in cell viability after 48 hrs by sulforhodamine B colorimetric assay. In kind it is functional, cell-based. The following applies: Caco-2, 48 h. A digest of the protocol:
as §1

Data set [5] is described as follows: Cytotoxicity against human SKOV3 cells assessed as reduction in cell viability after 48 hrs by sulforhodamine B colorimetric assay. Format: functional, cell-based. The following applies: SK-OV-3, 48 h. A digest of the protocol:
(§2)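 SKOV3 cells and the retrovirally transduced subclone SKOV3-MDR1-M6/6, which overexpresses P-glycoprotein, were grown in BME with 10% FBS at 37°C under 5% CO₂. Cells were exposed to 0-25 μM for 48 hrs. Viability was read by SRB assay and a dose curve was plotted for each cell line. Paclitaxel served as the reference drug.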

The nature of data set [6]: Cytotoxicity against human SKOV3-MDR1-M6/6 cells assessed as reduction in cell viability at 25 uM after 48 hrs by sulforhodamine B colorimetric assay. Format: functional. A digest of the protocol: as §2
Data set [7] has as its system Hepa1-6. In words: Cytotoxicity against mouse Hepa1-6 cells assessed as reduction in cell viability at 50 uM after 48 hrs by sulforhodamine B colorimetric assay. In kind it is functional, cell-based. The method, boiled down:
(§3)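 Primary mouse hepatocytes and Hepa1-6 cells were exposed to graded doses for 48 hrs. Viability was normalized to DMSO-treated cells. Hepa1-6 cells were grown in DMEM with 10% FBS at 37°C under 5% CO₂. 10-μM doxorubicin served as the cytotoxicity positive control.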

Data set [8] concerns Hepatocyte. The experiment in a line: Cytotoxicity against hepatocytes (unknown origin) assessed as reduction in cell viability at 50 uM after 48 hrs by sulforhodamine B colorimetric assay. In kind it is cell-based. A digest of the protocol: as §3
Data set [9] relates to Hepa1-6. The experiment in a line: Cytotoxicity against mouse Hepa1-6 cells assessed as reduction in cell viability at <5 uM after 48 hrs by sulforhodamine B colorimetric assay. In kind it is functional, cell-based. The method, boiled down:
as §3

The test system of data set [10] is Hepatocyte. The experiment in a line: Cytotoxicity against hepatocytes (unknown origin) assessed as reduction in cell viability at <5 uM after 48 hrs by sulforhodamine B colorimetric assay. Format: cell-based. A digest of the protocol:
as §3

For data set [11], the system named is HeLa. The experiment in a line: Induction of apoptosis in human HeLa cells assessed as membrane blebbing at 2 uM after 12 hrs by microscopy. Format: functional, cell-based. The method, boiled down:
(§4)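 HeLa cells were seeded at 1.5-2.0×10^5 cells/well and treated. Membrane blebbing and cell shrinkage were assessed by light microscopy after 8, 12 or 15 hrs.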

The subject of data set [12] is HeLa. The experiment in a line: Induction of apoptosis in human HeLa cells assessed as membrane blebbing at 2 uM after 8 hrs by microscopy. Particulars: in the assay text read “12 hrs” for “8 hrs”. Format: functional, cell-based. A digest of the protocol:
as §4

In data set [13] the test system is HeLa. In words: Induction of apoptosis in human HeLa cells assessed as membrane blebbing at 2 uM after 15 hrs by microscopy. In kind it is functional, cell-based. The following applies: in the assay text read “12 hrs” for “15 hrs”. A digest of the protocol: as §4
The subject of data set [14] is HeLa. In words: Induction of apoptosis in human HeLa cells assessed as PARP cleavage at <10 uM after 12 hrs by Western blotting. Format: functional, cell-based. A digest of the protocol: (§5)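 HeLa cells were treated for 12 hrs and lysed in 0.5% SDS buffer (50 mM Tris pH 8.0, 1 mM DTT, phosphatase and protease inhibitors). Lysates were western blotted with anti-PARP for full-length and cleaved PARP. 1 μM staurosporine served as positive control.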

Data set [15] concerns HeLa. In words: Induction of apoptosis in human HeLa cells assessed as PARP cleavage at 10 uM after 12 hrs by Western blotting. Format: functional, cell-based. A digest of the protocol: as §5
A short description of data set [16]: Drug localization in cytoplasmic membrane of human HepG2 cells at 30 uM for 3 hrs by epifluorescent microscopy. Particulars: hepg2, 3 h. In kind it is ADME, cell membranes.
A short description of data set [17]: Drug localization in cytoplasmic membrane of human HepG2 cells at 30 uM for 3 hrs by BODIPY TR-labelling based confocal microsocopy. Format: ADME, cell membranes. Particulars: hepg2, 3 h. A digest of the protocol:
(§6)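 Cells (200,000/well) were seeded on coverslips and incubated overnight at 37°C, then treated for 4 hrs (50 μM) or 3 hrs. They were rinsed with PBS/BSA and stained with 5 µM BODIPY TR-labeled sphingolipids for 30 min at 4°C. Cells were fixed in 4% paraformaldehyde, permeabilized with 0.2% Triton X-100, and examined by confocal microscopy using 1 µm Z-stacks.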

Data set [18] is described as follows: Drug localization in […] rich regions of cytoplasmic membrane of human HepG2 cells at 3 uM for 2 hrs by BODIPY TR-labeled sphingolipids detection based Western blotting. Format: ADME, cell-based. The following applies: hepg2, 2 h. The method, boiled down: (§7)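 HepG2 cells (1x10^6/plate) were treated for 4 hrs at 5 μM or for 2 hrs at 3 μM, then stained with 5 μM BODIPY TR sphingolipids for 30 min at 4°C. Cells were lysed in PBS with 0.5% Brij-96, and lysates were normalized by BCA. Lysates were separated on a step OptiPrep gradient (2.5–30%) at 125,000 g for 12 hrs. Fractions were analysed for compound fluorescence and blotted for Thy-1, Lyn and GAPDH.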
(Immunoblotting shows a protein as a band on a membrane.)

Data set [19] is described as follows: Cytotoxicity against human SKOV3-MDR1-M6/6 cells assessed as reduction in cell viability after 48 hrs by sulforhodamine B colorimetric assay. In kind it is functional, cell-based. Particulars: SKOV3-MDR1-M6/6, 48 h. The method, boiled down: as §2
Data set [20] concerns HepG2. In words: Drug localization human HepG2 cells at 50 uM for 4 hrs by epifluorescent microscopy. Particulars: hepg2, 4 h. Format: ADME, cell-based.
Data set [21] can be described thus: Drug localization in cytoplasmic membrane of human HepG2 cells at 50 uM for 4 hrs by BODIPY TR-labelling based confocal microsocopy. In kind it is ADME, cell membranes. The following applies: hepg2, 4 h. The method, boiled down: as §6
The nature of data set [22]: Drug localization in […] rich regions of cytoplasmic membrane of human HepG2 cells at 5 uM for 4 hrs by BODIPY TR-labeled sphingolipids detection based Western blotting. Format: ADME, cell-based. Particulars: hepg2, 4 h. A digest of the protocol:
as §7

Structures are written as SMILES. Active and inactive are the calls of the source. No cut-off for these calls is given here.

Broadly, the IC50 is the midpoint of a concentration-inhibition curve. For `CN1CCN(C(=O)CCC(=O)Nc2cc3cccc4ccc5cccc2c5c43)CC1`, the IC50 is 16.9 µM with HepG2 [1]; 14.8 µM in data set [2]; 19.3 µM with HT-29; 16.8 µM in the data set on HeLa [3]; 14.1 µM with MCF7.

For `c1cc2ccc3cccc4c(NCCCCCN5CCCCC5)cc(c1)c2c34`, the IC50 is 18.8 µM in the data set on HepG2 [1]; 18.3 µM in [2]; 19.8 µM in the data set on HT-29; 18.2 µM in the data set with HeLa [3]; 14.1 µM in the data set on MCF7.

Take `CC(C)COC(=O)Nc1cc2cccc3ccc4cccc1c4c32`: the IC50 in the data set with HepG2 [1] is 30.4 µM; in data set [2], 5.9 µM; in the data set on HT-29, 20.7 µM; in the data set with HeLa [3], 16.2 µM; in [4] it was 36.3 µM.

`CC(=O)O[C@H]1C(=O)[C@@]2(C)[C@H]([C@H](OC(=O)c3ccccc3)[C@]3(O)C[C@H](OC(=O)[C@H](O)[C@@H](NC(=O)c4ccccc4)c4ccccc4)C(C)=C1C3(C)C)[C@]1(OC(C)=O)CO[C@@H]1C[C@@H]2O` [PACLITAXEL]: the IC50 in [5] is below 0.001 µM. The Activity in data set [6] is 40%.

`c1cc2ccc3cccc4c(NCCCCN5CCCCC5)cc(c1)c2c34`: the IC50 in the data set with HepG2 [1] was found to be 1.4 µM; in data set [2], 2.5 µM; with HT-29, 2.98 µM; in the data set with HeLa [3], 2.6 µM; in the data set with MCF7 it was 1.1 µM; in data set [5], 5 µM. For the same compound, the IC50 in data set [19] amounted to 6.4 µM. The result in the data set with Hepa1-6 [7], in the data set on Hepa1-6 [9], with HeLa [11], in the data set with HeLa [12], with HeLa [13] and in the data set on HeLa [15] was Active. Moreover, the Activity entry with Hepatocyte [8] was “Toxic”; in the data set with Hepatocyte [10], “Non-toxic”. Also, in the data set with HeLa [14], the outcome was inactive. In addition, the Drug uptake entry in data set [16], in data set [17] and in [18] was “Active” each time.

Regarding `O=C(CCCC(=O)N1CCCCC1)Nc1cc2cccc3ccc4cccc1c4c32`, the IC50 (in data set [2]; with HT-29; in the data set on HeLa [3]; in the data set with MCF7) was above 30 µM throughout.

As to `O=C(CCC(=O)N1CCCCC1)Nc1cc2cccc3ccc4cccc1c4c32`, the IC50 (in the data set with HepG2 [1]; in data set [2]; in the data set with HeLa [3]) was above 30 µM in each case.

Turning to `CC(C)COCNc1cc2cccc3ccc4cccc1c4c32`, the IC50 was 39.6 µM with HepG2 [1]; 9.9 µM in data set [2]; 14 µM in the data set with HT-29; 9.8 µM with HeLa [3]; above 50 µM in data set [4]. Further, the Drug uptake result (with HepG2 [20]; in [21]; in data set [22]) was “Active” in each case.

`CN1CCN(CCCCNc2cc3cccc4ccc5cccc2c5c43)CC1`: the IC50 was 2.4 µM in the data set on HepG2 [1]; 1.1 µM in [2]; 4.8 µM in the data set on HT-29; 4.1 µM in the data set on HeLa [3]; 2.6 µM with MCF7; 7.23 µM in [4]. Besides, the IC50 in data set [5] came out at 5.5 µM; in [19], 6.2 µM. Moreover, the result in the data set on Hepa1-6 [7], in the data set with Hepa1-6 [9], in the data set on HeLa [11], with HeLa [12], in the data set with HeLa [13] and in the data set with HeLa [15] was Active. Further, the Activity entry in the data set with Hepatocyte [8] is recorded as “Toxic”; in the data set with Hepatocyte [10] it was “Non-toxic”. The result in the data set with HeLa [14] was inactive. Besides, the Drug uptake entry in [16], in [17] and in [18] was “Active” each time.

(Values after ChEMBL document CHEMBL3351416, “Design, synthesis and biological evaluation of novel pyrenyl derivatives as anticancer agents” (Eur J Med Chem, 2015).)
